# Measurements pooled from the literature.
# Each line is one published result; the experiments were not run side by side.
# Sample: plasma
SMILES,test system,setting,endpoint,value
C[C@@]12C[C@@]3(O)O[C@@H](O1)[C@]1(COC(=O)c4ccccc4)[C@H]3C[C@@]12O[C@@H]1O[C@H](CO)[C@@H](O)[C@H](O)[C@H]1O,male Sprague-Dawley rat,"oral, 80 mg/kg",MRT(0-inf),10.9 h
CC[C@@H]([C@H](C)O)n1ncn(-c2ccc(N3CCN(c4ccc(OC[C@@H]5CO[C@@](Cn6cncn6)(c6ccc(F)cc6F)C5)cc4)CC3)cc2)c1=O,Sprague-Dawley rat,"oral, 40 mg/kg",MRT(0-t),10.3 h
CONC(=O)c1cccc2c1cc(C)n2-c1nc2c(c(NCc3ccccc3)n1)CCCN2,male Sprague-Dawley rat,"oral, 10 mg/kg, single dose",MRT,1.55 h
C=CC(=O)N1CCC[C@@H](n2nc(-c3ccc(Oc4ccccc4)cc3)c3c(N)ncnc32)C1,male Wistar rat,"oral, 40 mg/kg",MRT,4.55 h
C=CC(=O)N1CCC([C@@H]2CCNc3c(C(N)=O)c(-c4ccc(Oc5ccccc5)cc4)nn32)CC1,Sprague-Dawley rat,"oral, 16 mg/kg",MRT(0-t),3.81 h
Nc1ccn([C@@H]2O[C@H](CO)[C@@H](O)C2(F)F)c(=O)n1,male Sprague-Dawley rat,"intraperitoneal, 5 mg/kg",MRT(0-inf),0.88 h
COc1cc(-c2cc(C(C)=O)n3ccccc23)c(OC)cc1Cn1ccnc1,male Sprague-Dawley rat,"oral, 5 mg/kg",MRT(0-t),1.73 h
Cn1c(=O)c2[nH]cnc2n(C)c1=O,male Sprague-Dawley rat,"intravenous, 11.25 mg/kg",MRT(0-t),3.3 h
COc1nc(-c2cccc(-c3ccccc3)c2C)ccc1CNCCNC(=O)CCCCCCCCCCC(=O)N1CCN(CCNC(=O)c2cc3c(=O)n4cccc(C)c4nc3n(CCc3cccs3)c2=N)CC1,male Sprague-Dawley rat,"intravenous, 2 mg/kg",MRT(0-t),4.8 h
C[C@H]1Oc2cc(cnc2N)-c2c(nn(C)c2C#N)CN(C)C(=O)c2ccc(F)cc21,male Sprague-Dawley rat,"oral, 50 mg/kg, single dose",MRT(0-inf),25 h
COc1ccc(N(Cc2csc(-c3ccccc3)n2)C(=O)CCCCCC(=O)NO)cc1,female Sprague-Dawley rat,"oral, 30 mg/kg",MRT,3.18 h
O=C1CCC(N2Cc3cc(C4CCN(Cc5ccccc5)CC4)ccc3C2=O)C(=O)N1 (centres unmarked),male Sprague-Dawley rat,"oral, 3 mg/kg",MRT(0-t),3 h
CCOc1c([C@H](C)n2nc(C)c3c(N)ncnc32)cc(Cl)c(F)c1[C@@H]1CNC(=O)C1,male Sprague-Dawley rat,"oral, 2 mg/kg, single dose",MRT(0-t),7.67 h
C[C@H]1[C@@H](O)O[C@@H]2O[C@@]3(C)CC[C@H]4[C@H](C)CC[C@@H]1[C@@]24OO3,male Sprague-Dawley rat,"oral, 10 mg/kg",MRT(0-t),1.56 h
